Data on 3 molecules can be found in ChEMBL document CHEMBL1137618, “Synthesis and structure-activity relationship studies of 3,6-diazabicyclo[3.2.0]heptanes as novel alpha4beta2 nicotinic acetylcholine receptor selective agonists” (J Med Chem, 2007).

Molecules are shown by their SMILES.

Test [1] can be described thus: Displacement of [3H]cytisine from neuronal nicotinic acetylcholine receptor in rat brain membrane. Type of test: cell membranes.
Test [2] concerns the target T1, Neuronal acetylcholine receptor; alpha3/beta4 (Homo sapiens, UniProt P30926+P32297). Nature of the test: Agonist activity at recombinant human alpha-3-beta-4 nAChR expressed in HEK293 cells assessed as induction of calcium influx by FLIPR assay. Type of test: functional, cell-based.
For test [3], the target named is T2, Neuronal acetylcholine receptor; alpha4/beta2 (Homo sapiens, UniProt P17787+P43681). Nature of the test: Agonist activity at recombinant human alpha-4-beta-2 nAChR expressed in HEK293 cells assessed as induction of calcium influx by FLIPR assay relative to nicotine. Type of test: functional, cell-based. Summed up:
(§1)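 HEK-293 lines stably expressing human α4β2 or α3β4 nAChR, grown 24-48 h at 37 °C on poly-D-lysine in DMEM/10% FBS. Loaded with 2-4 µM Fluo-4 AM for ~0.75-1 h at room temperature in the dark, in NMDG Ringer pH 7.4. Serial log dilutions added, then peak calcium fluorescence read on FLIPR after buffer-blank subtraction.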

Test [4] addresses T2, Neuronal acetylcholine receptor; alpha4/beta2. Nature of the test: Agonist activity at recombinant human alpha-4-beta-2 nAChR expressed in HEK293 cells assessed as induction of calcium influx by FLIPR assay. In kind it is functional, cell-based.
In test [5] the target is T1, Neuronal acetylcholine receptor; alpha3/beta4. In words: Agonist activity at recombinant human alpha3beta4 nAChR expressed in HEK293 cells assessed as induction of calcium influx by FLIPR assay relative to nicotine. In kind it is functional, cell-based. In outline: as §1

T2 sequence (P17787 whole entry): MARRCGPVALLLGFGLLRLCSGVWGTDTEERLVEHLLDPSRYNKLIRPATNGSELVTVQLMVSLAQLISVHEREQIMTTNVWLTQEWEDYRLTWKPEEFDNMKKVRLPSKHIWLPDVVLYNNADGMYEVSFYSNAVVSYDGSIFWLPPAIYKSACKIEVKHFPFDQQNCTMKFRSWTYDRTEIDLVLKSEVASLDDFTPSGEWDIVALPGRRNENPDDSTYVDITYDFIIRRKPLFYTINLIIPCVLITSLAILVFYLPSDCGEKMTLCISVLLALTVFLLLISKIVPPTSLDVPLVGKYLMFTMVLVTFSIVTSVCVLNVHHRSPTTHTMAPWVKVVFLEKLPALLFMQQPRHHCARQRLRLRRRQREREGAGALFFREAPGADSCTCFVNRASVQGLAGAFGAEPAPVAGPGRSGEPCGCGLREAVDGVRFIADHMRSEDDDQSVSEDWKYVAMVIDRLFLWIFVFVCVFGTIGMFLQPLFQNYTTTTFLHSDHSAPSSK
T2 sequence (P43681 whole entry): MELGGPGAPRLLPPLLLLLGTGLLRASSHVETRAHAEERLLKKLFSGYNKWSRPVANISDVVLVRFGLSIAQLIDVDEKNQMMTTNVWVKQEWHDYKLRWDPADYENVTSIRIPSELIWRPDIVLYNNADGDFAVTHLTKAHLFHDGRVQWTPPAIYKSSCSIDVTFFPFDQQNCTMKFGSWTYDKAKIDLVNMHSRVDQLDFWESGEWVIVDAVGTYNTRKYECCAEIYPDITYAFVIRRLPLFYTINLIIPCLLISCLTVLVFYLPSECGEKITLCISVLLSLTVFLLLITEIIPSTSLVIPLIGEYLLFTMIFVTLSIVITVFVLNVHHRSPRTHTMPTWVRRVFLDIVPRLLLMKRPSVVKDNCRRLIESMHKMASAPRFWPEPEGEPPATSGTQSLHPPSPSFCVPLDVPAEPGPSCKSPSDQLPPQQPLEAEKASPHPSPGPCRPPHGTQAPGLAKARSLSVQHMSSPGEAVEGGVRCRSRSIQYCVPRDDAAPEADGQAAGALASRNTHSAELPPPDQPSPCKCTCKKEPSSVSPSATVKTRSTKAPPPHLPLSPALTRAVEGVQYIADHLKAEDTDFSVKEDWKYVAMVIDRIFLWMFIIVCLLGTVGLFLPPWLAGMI
T1 sequence (P30926 whole entry): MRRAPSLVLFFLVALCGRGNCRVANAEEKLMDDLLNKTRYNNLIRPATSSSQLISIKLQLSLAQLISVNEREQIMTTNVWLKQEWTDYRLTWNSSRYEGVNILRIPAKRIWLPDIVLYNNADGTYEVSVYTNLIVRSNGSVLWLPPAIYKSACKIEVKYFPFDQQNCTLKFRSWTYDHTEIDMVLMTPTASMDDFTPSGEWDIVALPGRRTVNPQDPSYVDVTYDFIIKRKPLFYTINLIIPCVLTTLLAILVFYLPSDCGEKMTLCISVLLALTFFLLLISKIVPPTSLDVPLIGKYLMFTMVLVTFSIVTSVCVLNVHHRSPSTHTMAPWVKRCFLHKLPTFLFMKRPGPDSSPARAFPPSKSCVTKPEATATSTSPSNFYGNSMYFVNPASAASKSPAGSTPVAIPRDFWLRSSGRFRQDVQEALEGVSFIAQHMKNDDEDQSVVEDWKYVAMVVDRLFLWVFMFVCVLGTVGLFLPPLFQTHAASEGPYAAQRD
T1 sequence (P32297 whole entry): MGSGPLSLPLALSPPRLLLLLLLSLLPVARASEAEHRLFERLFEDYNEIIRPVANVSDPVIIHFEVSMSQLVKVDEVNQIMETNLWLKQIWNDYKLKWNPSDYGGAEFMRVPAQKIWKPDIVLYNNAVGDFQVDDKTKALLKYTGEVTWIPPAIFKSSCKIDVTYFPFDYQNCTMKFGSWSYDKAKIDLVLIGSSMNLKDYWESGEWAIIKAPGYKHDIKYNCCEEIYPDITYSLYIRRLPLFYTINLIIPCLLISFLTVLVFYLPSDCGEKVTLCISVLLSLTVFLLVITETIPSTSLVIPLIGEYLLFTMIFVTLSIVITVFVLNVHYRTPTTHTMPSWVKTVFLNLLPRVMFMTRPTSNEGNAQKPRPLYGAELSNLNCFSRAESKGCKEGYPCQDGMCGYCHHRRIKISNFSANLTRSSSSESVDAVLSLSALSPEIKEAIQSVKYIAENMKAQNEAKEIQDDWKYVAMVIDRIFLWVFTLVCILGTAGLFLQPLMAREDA

Molecule `N#Cc1cncc(N2C[C@H]3CN[C@H]3C2)c1` gave a Ki in test [1] of 0.0001 µM. Further, the “Log Ki” value in test [1] is -9.92. Besides, the figures for the EC50 in test [2] (read-out: EC50), in test [4] (read-out: EC50) and in test [4] (read-out: Log EC50 (converted)) were 0.3 µM, 0.6 µM and 0.417 µM, respectively. Also, the results for the Activity in test [3] and in test [5] were 123% and 102%, respectively.

In test [1], `C#Cc1cncc(N2C[C@@H]3CNC[C@@H]32)c1` gave a Ki of 0.0006 µM. Moreover, in test [1], the “Log Ki” value is given as -9.21. Also, the EC50 in test [2] (read-out: EC50) was 33.2 µM; in test [2] (read-out: Log EC50 (converted)), 13.2 µM; in test [4] (read-out: EC50), 20.4 µM; in test [4] (read-out: Log EC50 (converted)), 13.5 µM. For the same molecule, the Activity in test [3] worked out at 45%; in test [5], 33%.

`Brc1cncc(N2C[C@@H]3CNC[C@@H]32)c1` showed a Ki in test [1] of 0.0015 µM. The “Log Ki” value in test [1] was -8.83. Further, the EC50 was 6.6 µM in test [2] (read-out: EC50), 3.09 µM in test [2] (read-out: Log EC50 (converted)), 11.4 µM in test [4] (read-out: EC50) and 8.71 µM in test [4] (read-out: Log EC50 (converted)). In addition, the values for the Activity in test [3] and in test [5] were 20% and 23%, respectively.
